Experimental data taken from ChEMBL document CHEMBL1149047, “New teleocidin-related metabolites, (-)-7-geranylindolactam V and blastmycetin F, from Streptoverticillium blastmyceticum” (J Nat Prod, 1994).

Columns and labels:
HeLa [1] = assay: Tumor promoter activity in human HeLa cells assessed as enhancement of incorporation of 32Pi into phospholipid per mg of protein at 10 nM; assay type: ADME, cell-based; details: 0.01 µM
In short: (§1)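 HeLa cells treated with compound in 0.2% DMSO (vehicle control). Radioactive inorganic phosphate (32Pi) uptake into phospholipids measured by a previously reported method with slight modifications. Results given as cpm per mg protein relative to the DMSO control, with standard deviation. Compound tested at 10^-10 to 10^-7 M.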

HeLa [2] = assay: Tumor promoter activity in human HeLa cells assessed as enhancement of incorporation of 32Pi into phospholipid per mg of protein at 0.1 uM; assay type: ADME, cell-based; in short: as §1
HeLa [3] = assay: Tumor promoter activity in human HeLa cells assessed as enhancement of incorporation of 32Pi into phospholipid per mg of protein at 0.1 nM; assay type: ADME, cell-based; details: 0.0001 µM; in short: as §1
HeLa [4] = assay: Tumor promoter activity in human HeLa cells assessed as enhancement of incorporation of 32Pi into phospholipid per mg of protein at 1 nM; assay type: ADME, cell-based; details: 0.001 µM; in short: as §1
[5] = Displacement of [3H]TPA from phorbol ester receptor in ICR mouse epidermal particulate
In short: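 Competition for specific [3H]-TPA binding to a particulate fraction from dorsal epidermis of female ICR mice, by the cold Me2CO filter method with slight modifications. IC50 (concentration giving 50% inhibition) found by probit analysis. Because IC50 drifts between particulate preparations, all compounds were run together on one fraction. Value reported as log 1/M.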

| SMILES | relative 32Pi incorporation (HeLa [1]) | relative 32Pi incorporation (HeLa [2]) | relative 32Pi incorporation (HeLa [3]) | relative 32Pi incorporation (HeLa [4]) | pIC50 [5] |
| --- | --- | --- | --- | --- | --- |
| C=C[C@@]1(C)CC[C@](C)(C(C)C)c2cc3c4c(c[nH]c4c21)C[C@@H](CO)NC(=O)[C@H](C(C)C)N3C | 6.72 | 7.46 | 1.19 | 1.82 | – |
| C=C[C@](C)(CCC=C(C)C)c1ccc2c3c(c[nH]c13)C[C@@H](CO)NC(=O)[C@H](C(C)C)N2C | 4.59 | 8.36 | 1.05 | 1.57 | – |
| CC(C)=CCC/C(C)=C/Cc1ccc2c3c(c[nH]c13)C[C@@H](CO)NC(=O)[C@H](C(C)C)N2C | 2.61 | 6.64 | 0.97 | 1.41 | 8.05 |
